# Experimental data taken from ChEMBL document CHEMBL5058577, “EUbOPEN Chemogenomics Library 2 (Multiplex)” (2022).
# System: U2OS
# Assay: Multiplex assay against U2OS
# Type: toxicity, cell-based
# Conditions: human
# In short: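 Values for tubulin, mitochondrial-mass and membrane-permeability phenotypes are per cents of cells with healthy nuclei. These cells were identified by CellPathfinder machine-learning gating of live cells that had been stained at seeding with Hoechst33342, BioTracker Green Microtubule Cytoskeleton Dye, MitoTracker Red and Annexin V Alexa Fluor 680 and imaged on a CQ1 microscope at 37°C and 5% CO2 after compound addition. The gating first set Hoechst high-intensity objects apart from normal cells, then split normal cells into healthy, pyknosed or fragmented nuclei, and pyknosed cells into mitotic or apoptotic.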
# [1] = 12 h, 1 µM, compound concentration 1 uM, replicate 1
# [2] = 12 h, 1 µM, compound concentration 1 uM, replicate 2
# [3] = 12 h, 10 µM, compound concentration 10 uM, replicate 1
# [4] = 12 h, 10 µM, compound concentration 10 uM, replicate 2
# [5] = 24 h, 1 µM, compound concentration 1 uM, replicate 1
# [6] = 24 h, 1 µM, compound concentration 1 uM, replicate 2
# [7] = 24 h, 10 µM, compound concentration 10 uM, replicate 1
# [8] = 24 h, 10 µM, compound concentration 10 uM, replicate 2
# [9] = 48 h, 1 µM, compound concentration 1 uM, replicate 1
# [10] = 48 h, 1 µM, compound concentration 1 uM, replicate 2
# [11] = 48 h, 10 µM, compound concentration 10 uM, replicate 1
# [12] = 48 h, 10 µM, compound concentration 10 uM, replicate 2
smiles,measurement,setting,value
CC(=O)NCCc1c(Cc2ccccc2)[nH]c2ccccc12 [LUZINDOLE],Population Apoptotic (%),[1],72%
same,Population Fragmented Nuclei (%),[1],25%
same,Population Healthy Nuclei (%),[1],65%
same,Population Hoechst High Intensity Objects (%),[1],3%
same,Population Membrane Permeable-Phenotype (%),[1],3%
same,Population Mitochondria Different-Phenotype (%),[1],4%
same,Population Mitotic Cells (%),[1],27%
same,Population Normal (%),[1],96%
same,Population Pyknosed Nuclei (%),[1],9%
same,Population Tubulin-Different-Phenotype (%),[1],1%
same,Total Cell Count,[1],233
same,Population Apoptotic (%),[2],100%
same,Population Fragmented Nuclei (%),[2],19%
same,Population Healthy Nuclei (%),[2],77%
same,Population Hoechst High Intensity Objects (%),[2],2%
same,Population Membrane Permeable-Phenotype (%),[2],6%
same,Population Mitochondria Different-Phenotype (%),[2],2%
same,Population Mitotic Cells (%),[2],0%
same,Population Normal (%),[2],97%
same,Population Pyknosed Nuclei (%),[2],3%
same,Population Tubulin-Different-Phenotype (%),[2],2%
same,Total Cell Count,[2],134
same,Population Apoptotic (%),[3],81%
same,Population Fragmented Nuclei (%),[3],26%
same,Population Healthy Nuclei (%),[3],65%
same,Population Hoechst High Intensity Objects (%),[3],2%
same,Population Membrane Permeable-Phenotype (%),[3],8%
same,Population Mitochondria Different-Phenotype (%),[3],3%
same,Population Mitotic Cells (%),[3],18%
same,Population Normal (%),[3],97%
same,Population Pyknosed Nuclei (%),[3],7%
same,Population Tubulin-Different-Phenotype (%),[3],4%
same,Total Cell Count,[3],291
same,Population Apoptotic (%),[4],76%
same,Population Fragmented Nuclei (%),[4],13%
same,Population Healthy Nuclei (%),[4],78%
same,Population Hoechst High Intensity Objects (%),[4],1%
same,Population Membrane Permeable-Phenotype (%),[4],5%
same,Population Mitochondria Different-Phenotype (%),[4],2%
same,Population Mitotic Cells (%),[4],23%
same,Population Normal (%),[4],98%
same,Population Tubulin-Different-Phenotype (%),[4],3%
same,Total Cell Count,[4],179
same,Population Apoptotic (%),[5],90%
same,Population Fragmented Nuclei (%),[5],19%
same,Population Healthy Nuclei (%),[5],68%
same,Population Hoechst High Intensity Objects (%),[5],4%
same,Population Membrane Permeable-Phenotype (%),[5],2%
same,Population Mitochondria Different-Phenotype (%),[5],3%
same,Population Mitotic Cells (%),[5],10%
same,Population Normal (%),[5],95%
same,Population Pyknosed Nuclei (%),[5],12%
same,Population Tubulin-Different-Phenotype (%),[5],3%
same,Total Cell Count,[5],260
same,Population Apoptotic (%),[6],88%
same,Population Fragmented Nuclei (%),[6],18%
same,Population Healthy Nuclei (%),[6],70%
same,Population Hoechst High Intensity Objects (%),[6],0%
same,Population Membrane Permeable-Phenotype (%),[6],5%
same,Population Mitochondria Different-Phenotype (%),[6],1%
same,Population Mitotic Cells (%),[6],11%
same,Population Normal (%),[6],99%
same,Population Pyknosed Nuclei (%),[6],10%
same,Population Tubulin-Different-Phenotype (%),[6],4%
same,Total Cell Count,[6],156
same,Population Apoptotic (%),[7],88%
same,Population Fragmented Nuclei (%),[7],25%
same,Population Healthy Nuclei (%),[7],66%
same,Population Hoechst High Intensity Objects (%),[7],2%
same,Population Membrane Permeable-Phenotype (%),[7],6%
same,Population Mitochondria Different-Phenotype (%),[7],3%
same,Population Mitotic Cells (%),[7],12%
same,Population Normal (%),[7],97%
same,Population Pyknosed Nuclei (%),[7],7%
same,Population Tubulin-Different-Phenotype (%),[7],4%
same,Total Cell Count,[7],342
same,Population Apoptotic (%),[8],85%
same,Population Fragmented Nuclei (%),[8],11%
same,Population Healthy Nuclei (%),[8],80%
same,Population Hoechst High Intensity Objects (%),[8],0%
same,Population Mitochondria Different-Phenotype (%),[8],1%
same,Population Mitotic Cells (%),[8],15%
same,Population Normal (%),[8],99%
same,Population Pyknosed Nuclei (%),[8],8%
same,Population Tubulin-Different-Phenotype (%),[8],3%
same,Total Cell Count,[8],236
same,Population Apoptotic (%),[9],91%
same,Population Fragmented Nuclei (%),[9],16%
same,Population Healthy Nuclei (%),[9],74%
same,Population Hoechst High Intensity Objects (%),[9],2%
same,Population Membrane Permeable-Phenotype (%),[9],3%
same,Population Mitochondria Different-Phenotype (%),[9],2%
same,Population Mitotic Cells (%),[9],8%
same,Population Normal (%),[9],97%
same,Population Pyknosed Nuclei (%),[9],9%
same,Population Tubulin-Different-Phenotype (%),[9],2%
same,Total Cell Count,[9],395
same,Population Apoptotic (%),[10],80%
same,Population Fragmented Nuclei (%),[10],11%
same,Population Healthy Nuclei (%),[10],77%
same,Population Hoechst High Intensity Objects (%),[10],1%
same,Population Membrane Permeable-Phenotype (%),[10],8%
same,Population Mitochondria Different-Phenotype (%),[10],1%
same,Population Mitotic Cells (%),[10],20%
same,Population Normal (%),[10],98%
same,Population Pyknosed Nuclei (%),[10],11%
same,Population Tubulin-Different-Phenotype (%),[10],4%
same,Total Cell Count,[10],217
same,Population Apoptotic (%),[11],89%
same,Population Fragmented Nuclei (%),[11],21%
same,Population Healthy Nuclei (%),[11],69%
same,Population Hoechst High Intensity Objects (%),[11],2%
same,Population Membrane Permeable-Phenotype (%),[11],6%
same,Population Mitochondria Different-Phenotype (%),[11],3%
same,Population Mitotic Cells (%),[11],10%
same,Population Normal (%),[11],97%
same,Population Pyknosed Nuclei (%),[11],8%
same,Population Tubulin-Different-Phenotype (%),[11],3%
same,Total Cell Count,[11],446
same,Population Apoptotic (%),[12],100%
same,Population Fragmented Nuclei (%),[12],11%
same,Population Healthy Nuclei (%),[12],82%
same,Population Hoechst High Intensity Objects (%),[12],1%
same,Population Membrane Permeable-Phenotype (%),[12],5%
same,Population Mitochondria Different-Phenotype (%),[12],2%
same,Population Mitotic Cells (%),[12],0%
same,Population Normal (%),[12],98%
same,Population Pyknosed Nuclei (%),[12],5%
same,Total Cell Count,[12],354
